In article PMC10556424 (RSC Advances, 2023):

Columns and labels:
CYP2D6 = CYP2D6 (Homo sapiens, UniProt P10635); experiment: CYP450 inhibition in human liver microsomes; type: in vitro ADME; conditions: pooled human liver microsomes, pH 7.4, probe dextromethorphan (2.5 μM)
Summary of the method: (§1)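 Test compound at 10 μM with pooled human liver microsomes (0.2 mg mL−1) and a cocktail of 10 CYP probe substrates. Buffer was 100 mM potassium phosphate, pH 7.4, with 3.3 mM MgCl2, at 37 °C. β-NADPH (1.3 mM) started the reaction. After 10 min, ice-cold 3% formic acid in 5% acetonitrile stopped it. Centrifuged samples went to LC-MS/MS; each metabolite's formation is given as % inhibition versus control.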

[1] = In vitro microsomal stability; type: in vitro ADME; conditions: human liver microsomes, 1 μM, Table 3
Summary of the method: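 Compound (1 μM) with pooled human liver microsomes (0.4 mg mL−1) in 100 mM potassium phosphate, pH 7.4, with 3.3 mM MgCl2 and 1.3 mM β-NADPH. Organic solvent was ≤1%, at 37 °C. Time-point samples were quenched with ice-cold acetonitrile containing internal standard, centrifuged, and the supernatants analysed by LC-MS/MS. Results are intrinsic clearance.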

CYP2A6 = biological target: T1, CYP2A6 (Homo sapiens, UniProt P11509); experiment: CYP450 inhibition in human liver microsomes; type: in vitro ADME; conditions: pooled human liver microsomes, pH 7.4, probe coumarin (1.5 μM)
T1 sequence (P11509 1-494): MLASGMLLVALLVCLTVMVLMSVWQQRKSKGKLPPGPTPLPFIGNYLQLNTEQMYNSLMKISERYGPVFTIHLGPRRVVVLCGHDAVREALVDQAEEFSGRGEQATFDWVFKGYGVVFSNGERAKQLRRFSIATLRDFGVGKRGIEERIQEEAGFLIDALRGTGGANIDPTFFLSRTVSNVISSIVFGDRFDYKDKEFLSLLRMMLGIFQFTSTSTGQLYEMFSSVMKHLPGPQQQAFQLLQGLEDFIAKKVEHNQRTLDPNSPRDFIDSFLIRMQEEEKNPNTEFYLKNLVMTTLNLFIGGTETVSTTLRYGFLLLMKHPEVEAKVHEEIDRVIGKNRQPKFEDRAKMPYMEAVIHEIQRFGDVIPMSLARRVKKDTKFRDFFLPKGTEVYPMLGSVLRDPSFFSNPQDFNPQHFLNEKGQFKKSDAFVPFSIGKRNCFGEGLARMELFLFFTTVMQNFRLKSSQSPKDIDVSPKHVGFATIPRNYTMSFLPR
Summary of the method: as §1

CYP2C8 = biological target: T2, CYP2C8 (Homo sapiens, UniProt P10632); experiment: CYP450 inhibition in human liver microsomes; type: in vitro ADME; conditions: pooled human liver microsomes, pH 7.4, probe amodiaquine (1 μM)
T2 sequence (P10632 1-490): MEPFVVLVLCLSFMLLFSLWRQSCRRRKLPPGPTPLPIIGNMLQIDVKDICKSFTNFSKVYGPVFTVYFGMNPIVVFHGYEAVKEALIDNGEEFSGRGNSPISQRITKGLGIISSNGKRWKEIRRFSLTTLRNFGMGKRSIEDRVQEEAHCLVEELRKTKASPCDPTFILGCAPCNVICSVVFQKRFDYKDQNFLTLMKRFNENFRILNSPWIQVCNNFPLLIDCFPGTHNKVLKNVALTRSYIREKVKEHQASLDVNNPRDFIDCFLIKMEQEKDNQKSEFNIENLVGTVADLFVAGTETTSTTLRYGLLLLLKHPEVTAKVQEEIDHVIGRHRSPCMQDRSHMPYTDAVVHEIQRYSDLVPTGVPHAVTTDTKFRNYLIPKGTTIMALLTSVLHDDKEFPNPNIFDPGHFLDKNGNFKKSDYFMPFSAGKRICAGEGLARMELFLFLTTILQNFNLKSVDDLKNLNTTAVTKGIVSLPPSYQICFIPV
Summary of the method: as §1

[2] = test system: HBV DNA in HBV-expressed HepG2.2.15 cells; experiment: In vitro anti-HBV activity in HepG2.2.15 cell line; type: cell-based; conditions: Hepatitis B virus, HepG2.2.15, 144 h, read-out: % HBV DNA remaining
Summary of the method: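 HepG2.2.15 cells were seeded at 5 × 10^5 per well in high-glucose DMEM with 10% heat-inactivated FBS, 300 mg L−1 G418, 1% non-essential amino acids and antibiotic–antimycotic, then held overnight at 37 °C, 5% CO2. Compound or 0.5% DMSO was given for 3 days, then renewed for 3 more days. Intracellular HBV DNA was measured by qPCR as % remaining versus vehicle; EC50 came from a 4-parameter nonlinear fit.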

CYP2D6, sequence (P10635 whole entry): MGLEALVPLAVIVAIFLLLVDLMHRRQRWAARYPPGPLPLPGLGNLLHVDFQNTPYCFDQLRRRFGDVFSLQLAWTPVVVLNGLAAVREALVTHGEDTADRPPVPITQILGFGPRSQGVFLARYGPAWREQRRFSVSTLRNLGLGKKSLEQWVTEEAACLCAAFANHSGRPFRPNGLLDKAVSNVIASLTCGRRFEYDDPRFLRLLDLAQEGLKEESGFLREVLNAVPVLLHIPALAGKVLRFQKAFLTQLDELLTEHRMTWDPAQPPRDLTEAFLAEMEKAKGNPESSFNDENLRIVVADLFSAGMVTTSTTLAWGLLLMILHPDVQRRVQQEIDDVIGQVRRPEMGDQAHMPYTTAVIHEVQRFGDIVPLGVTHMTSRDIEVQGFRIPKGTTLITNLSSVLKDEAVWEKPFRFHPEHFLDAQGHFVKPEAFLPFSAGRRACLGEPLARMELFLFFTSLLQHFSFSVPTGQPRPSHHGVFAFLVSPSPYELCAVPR

O=C(Nc1cc(F)c(F)c(F)c1)[C@H]1CCN(C(=O)c2cc3cnccc3[nH]2)C1 [CU04, (S)-1-(1H-Pyrrolo[3,2-c]pyridine-2-carbonyl)-N-(3,4,5-trifluorophenyl)pyrrolidine-3-carboxamide]
inhibition at 10 min, 10 µM (CYP2D6): 82%
CLint [1]: 1.1 μL per min per mg protein
inhibition at 10 min, 10 µM (CYP2A6): 57%
inhibition at 10 min, 10 µM (CYP2C8): 55%
activity at 1 µM [2]: 67%
